Measurements from ChEMBL document CHEMBL1158528, “Synthesis of structurally simplified analogues of aplidinone A, a pro-apoptotic marine thiazinoquinone” (Bioorg Med Chem, 2010).
Activity calls are given as the source filed them. No cut-off for these calls is given here.

Columns and labels:
Jurkat [1] = experiment: Cytotoxicity against human Jurkat cells after 24 hrs by PI staining based flow cytometry; format: functional, cell-based
How it was run: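 Jurkat cells (10^6) were exposed to increasing concentrations for 24 h, then stained with propidium iodide (10 µg/mL in PBS) for 1 min at room temperature. Membrane-compromised cells were counted immediately by flow cytometry with 488 nm excitation.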

AGS = experiment: Cytotoxicity against human AGS cells after 48 hrs by calcein-AM assay; format: functional, cell-based
How it was run: (§1)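 Adherent lines were grown in DMEM with 10% heat-inactivated FBS, 2 mM glutamine, penicillin and streptomycin, seeded at 10^4 cells/well, and exposed to increasing concentrations for 48 h. DMSO stocks were diluted in medium, with final DMSO ≤1%. Calcein-AM (1 µM final) was added for 60 min, stopped on ice, and cells were washed twice with cold HBSS. Fluorescence was read at 485/535 nm to derive IC50.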

HeLa = experiment: Cytotoxicity against human HeLa cells after 48 hrs by calcein-AM assay; format: functional, cell-based; how it was run: as §1
Jurkat 5.1 (human) = experiment: Inhibition of TNF-alpha-induced NF-kappaB activation in human Jurkat 5.1 cells by luciferase assay relative to control
[2] = Cytotoxicity against human 293T cells after 48 hrs by calcein-AM assay; format: cell-based; conditions: HEK-293T; how it was run: as §1
Jurkat [3] = experiment: Cell cycle arrest in human Jurkat cells assessed as apoptotic cells at 25 uM after 24 hrs by flow cytometry; format: functional
How it was run: (§2)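 Jurkat cells in RPMI 1640 with 10% FBS, 2 mM glutamine and antibiotics, at 37 °C and 5% CO2, were treated for 24 h. Cells were fixed in 70% ethanol for 24 h at 4 °C, washed with PBS containing 4% glucose, and digested with RNase A (50 U/mL) plus PI staining for 1 h at RT. The subdiploid (sub-G0/G1) fraction was measured by flow cytometry.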

A549 = experiment: Cytotoxicity against human A549 cells after 48 hrs by calcein-AM assay; format: functional, cell-based; conditions: A549, 48 h; how it was run: as §1
HCT-116 = experiment: Cytotoxicity against human HCT116 cells after 48 hrs by calcein-AM assay; format: functional, cell-based; conditions: HCT-116, 48 h; how it was run: as §1
Jurkat [4] = experiment: Cell cycle arrest in human Jurkat cells assessed as apoptotic cells at 10 uM after 24 hrs by flow cytometry; format: functional; how it was run: as §2
Jurkat [5] = experiment: Cell cycle arrest in human Jurkat cells assessed as increase in apoptotic cells after 24 hrs by flow cytometry; format: functional, cell-based; how it was run: as §2

| Structure (SMILES) | IC50 (Jurkat [1]) [µM] | IC50 (AGS) [µM] | IC50 (HeLa) [µM] | Activity (Jurkat 5.1 (human)) | IC50 [2] [µM] | Activity (Jurkat [3]) [%] | IC50 (A549) [µM] | IC50 (HCT-116) [µM] | Activity (Jurkat [4]) [%] | Activity (Jurkat [5]) |
| --- | --- | --- | --- | --- | --- | --- | --- | --- | --- | --- |
| CCCCCCCCC1=C(OC)C(=O)C2=C(C1=O)S(=O)(=O)CCN2 | 20.7 | 7.2 | 24.8 | Active | 8.7 | 45 | 13 | 14.1 | 26.5 | – |
| CCCCCCCCCCCCCCC1=C(OC)C(=O)C2=C(C1=O)S(=O)(=O)CCN2 | > 50 | 45 | 47.9 | – | 47.9 | – | 50.8 | 44.8 | – | – |
| CCC1=C(OC)C(=O)C2=C(NCCS2(=O)=O)C1=O | > 50 | – | – | inactive | – | – | – | – | – | Active |
| COC1=C(C/C=C(\C)CCC=C(C)C)C(=O)C2=C(C1=O)S(=O)(=O)CCN2 [APLIDINONE A] | 44.5 | – | – | – | – | – | – | – | – | – |
| CCCCCCCCCCCCCCC1=C(OC)C(=O)C2=C(NCCS2(=O)=O)C1=O | > 50 | – | – | – | – | – | – | – | – | – |
| CCCCCCCCC1=C(OC)C(=O)C2=C(NCCS2(=O)=O)C1=O | > 50 | – | – | – | – | – | – | – | – | Active |
| CCC1=C(OC)C(=O)C2=C(C1=O)S(=O)(=O)CCN2 | > 50 | > 50 | > 50 | – | 32.6 | 9.6 | > 50 | > 50 | – | Active |
